# Measurements collected from several papers.
# Target: MAP/microtubule affinity-regulating kinase 3 (MARK3, Homo sapiens, UniProt P27448)
SMILES,read-out,technique,tested at,remaining binding
F[C@@H]1CCN(c2nccc(-c3cnn4ncccc34)n2)C1,binding,,1 µM,100%
CCN1CCN(Cc2ccc(C(=O)Nc3ccc(C)c(Oc4ccc5c(c4)CC(=O)N5)c3)cc2C(F)(F)F)CC1,binding,competition with immobilised ligand,1 µM,100%
COc1cnc(Nc2cccc(S(N)(=O)=O)c2)nc1N1CCN(c2ccccc2)CC1,binding,competition with immobilised ligand,1 µM,100%
O=C(NCC1CCOCC1)c1n[nH]cc1NC(=O)c1c(F)cccc1F,binding,competition with immobilised ligand,1 µM,100%
C[C@H](c1cccc(C#N)c1)n1cc(Cl)cc(C(N)=O)c1=N,cell-free assay,competition with immobilised ligand,1 µM,100%
C[C@@H]1CN(c2ccc3ncc(-c4ccc5[nH]nc(C6CC6)c5c4)n3n2)C[C@H](C)O1,binding,competition with immobilised ligand,0.5 µM,100%
CCc1ccccc1C(=O)Nc1n[nH]c2c(C)c(F)c(C3C(C#N)=C(C)N(C)C(C)=C3C#N)cc12,cell-free assay,competition with immobilised ligand,1 µM,30%
C[C@H]1CCN(c2nccc(-c3cnn4ncccc34)n2)C1,binding,,1 µM,92%
O=C(c1ccc(Nc2ncc(Cl)c(-c3ccc(Cl)s3)n2)cc1)N1CCC(N2CCCC2)CC1,binding,competition with immobilised ligand,1 µM,100%
C[C@H](c1ccc(F)cc1)N(Cc1cccc(C(=O)O)c1)C(=O)c1cnc2ccccc2c1,cell-free assay,competition with immobilised ligand,1 µM,100%
COc1ncc2cc3ccccc3nc2c1C#N,cell-free assay,competition with immobilised ligand,5 µM,100%
O=C(NCCCN1CCOCC1)c1ccc(Nc2nccc(-c3cc4ccccc4s3)n2)cc1,binding,competition with immobilised ligand,1 µM,100%
Cc1cnn2ncc(-c3ccnc(N(C)C)n3)c2c1,binding,,1 µM,82%
C=CC(=O)N1CCC(C(=O)NCC(=O)N2CCN(c3nc(-c4cnc(N)nc4C(F)F)nc(N4CCOCC4)n3)CC2)CC1,binding,competition with immobilised ligand,1 µM,65%
N[C@@H]1CCN(c2nccc(-c3cnn4ncccc34)n2)C1,binding,,1 µM,100%
FC(F)(F)Oc1cccc(-c2cnc3ccc(-c4ccncc4)nn23)c1,cell-free assay,competition with immobilised ligand,5 µM,97%
O=C(O)[C@H]1[C@H](Cn2nnc3ccccc3c2=O)CC[C@@H]1C(=O)c1ccc(OCCC2CCOCC2)cc1,cell-free assay,competition with immobilised ligand,1 µM,100%
CC1CCCN1c1nccc(-c2cnn3ncccc23)n1 (stereo not drawn),binding,,1 µM,100%
O=C(NCc1ncc(C(F)(F)F)cc1Cl)c1ccc2c(c1)C1(CCS(=O)(=O)CC1)[C@H](C1CC1)N2S(=O)(=O)c1ccc(F)cc1,cell-free assay,competition with immobilised ligand,1 µM,89%
Cc1cnc(Nc2ccc(C(=O)N3CCC(N4CCCC4)CC3)cc2)nc1-c1cc2ccccc2s1,binding,competition with immobilised ligand,1 µM,100%
COc1cc(-c2cn(C3CCc4ccccc4N(CC(F)(F)F)C3=O)nn2)ccc1-n1ccc(C)n1 (stereo not drawn),cell-free assay,competition with immobilised ligand,1 µM,100%
CN(C)c1nccc(-c2cnn3ncccc23)n1,binding,,1 µM,100%
Cc1noc([C@H]2C[C@@H](c3ccc(C(F)(F)F)cc3)CN(C(=O)N3CCS(=O)(=O)C3)C2)n1,cell-free assay,competition with immobilised ligand,1 µM,100%
N#Cc1ccccc1CSc1nnc2c(n1)[nH]c1ccccc12,binding,competition with immobilised ligand,10 µM,93%
